This is a sample that favours compounds with a hit; in the whole collection about 1.9% have one here.
M4 antag: CHRM4 antagonism in calcium assay. P08173. CHO-hM4 cells, ACh EC80, Fluo-8 calcium fluorescence. inhibition, % at 3 µM. actives 0.73% (n = 360,000). AID 624125;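 active = inhibition above its plate's cutoff, the mean inhibition of sample wells plus 3 SD, cut at about 27% in these data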
Target sequence (P08173 whole entry, looked up): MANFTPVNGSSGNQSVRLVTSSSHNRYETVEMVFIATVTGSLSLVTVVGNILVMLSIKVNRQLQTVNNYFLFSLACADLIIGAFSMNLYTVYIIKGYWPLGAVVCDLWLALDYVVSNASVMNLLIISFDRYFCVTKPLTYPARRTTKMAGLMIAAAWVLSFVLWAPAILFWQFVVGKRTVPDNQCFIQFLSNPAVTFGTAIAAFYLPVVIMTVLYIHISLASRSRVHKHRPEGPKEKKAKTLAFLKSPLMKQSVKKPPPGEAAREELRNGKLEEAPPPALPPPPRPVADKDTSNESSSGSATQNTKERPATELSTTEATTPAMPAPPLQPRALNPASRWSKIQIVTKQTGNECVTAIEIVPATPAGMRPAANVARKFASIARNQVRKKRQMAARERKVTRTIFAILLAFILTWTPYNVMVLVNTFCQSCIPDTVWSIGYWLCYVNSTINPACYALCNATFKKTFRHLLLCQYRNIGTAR
CHRM5 PAM: CHRM5 positive allosteric modulation. CHO-K1 hM5, Fluo-8 calcium, ACh EC20 PAM; 0% = ACh EC20, 100% = ACh EC100. actives 0.3% (n = 360,000). AID 624038. P08912. activation, % at 3 µM;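 active = activation above the run cutoff, the mean activation of all test compounds plus 3 SD, cut at about 18% in these data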
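Assay system: CHO-K1 hM5 cells / Incubation: Fluo-8 loading 80 min at 37 °C plus 30 min room temperature / Technique: Fluo-8 calcium dye fluorescence, kinetic read / Repeats: single replicate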
CHRM4 PAM: potentiates acetylcholine response at human M4 receptor. activation, % at 3 µM. CHO-K1 hM4/Gqi5, Fluo-8 calcium fluorescence, ACh EC20; 0% = ACh EC20, 100% = maximal ACh. actives 0.4% (n = 360,000). P08173;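 active = activation above its plate's cutoff, the mean activation of sample wells plus 3 SD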
CHRM5 agonist: CHRM5 agonism in calcium assay | CHO-K1 hM5 cells, Fluo-8 calcium fluorescence; 0% DMSO wells, 100% maximal acetylcholine response | AID 624037 | actives 0.19% (n = 360,000) | P08912 | activation, % at 3 µM;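 active = activation above the run's mean over test compounds plus 3 SD, cut at about 23% in these data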;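 also: signal is peak over basal fluorescence ratio across the kinetic read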
CHRM5 antagonist: antagonists of human muscarinic M5 receptor (CHRM5); P08912; CHO-hM5 cells, Fluo-8 calcium fluorescence, ACh EC80; inhibition, % at 3 µM; actives 0.59% (n = 360,000); AID 624040;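 active = inhibition above a per-plate cutoff, the mean of that plate's test compounds plus 3 SD, cut at about 27% in these data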
CHRM4 agonist: agonists of human muscarinic M4 receptor (CHRM4); activation, % at 3 µM; CHO-K1 hM4/Gqi5, Fluo-8 calcium fluorescence; vehicle 0%, full acetylcholine response 100%; P08173; AID 624127; actives 0.14% (n = 360,000);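 active = activation above the run mean over all test wells plus 3 SD, cut at about 32% in these data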;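 also: peak over basal fluorescence ratio per well then scaled between controls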
Of the large screens only hits and unclear results are named; the others gave an inactive call.

CCCCn1c(N)c(N(CCC(C)C)C(=O)COC(=O)c2ccc3ccccc3c2)c(=O)[nH]c1=O	CHRM4 PAM 23
O=C(O)c1ccccc1-c1ccc(/C=C/c2cc(C(F)(F)F)[nH]c(=O)n2)o1	CHRM5 agonist 44
CCCCCOc1ccc(C2C(C(=O)c3ccc(C)o3)=C(O)C(=O)N2c2cc(C)on2)cc1 (stereo unspecified)	none
Cc1cccc(-c2nc(CSc3nc4c(c(=O)[nH]3)CCC4)c(C)o2)c1	CHRM4 PAM 20
CC(=O)Nc1ccc(NC(=O)CNC(=O)c2sc3ccccc3c2Cl)cc1	none
O=C(c1ccncc1)N1N=C(c2ccc(Br)cc2)CC1c1ccccc1O (stereo unspecified)	CHRM5 antagonist 32.5
O=[N+]([O-])c1cccc(COc2ccc(CN3CCOCC3)cc2)c1	none
COc1ccc(S(=O)(=O)N(CC(=O)NCCC(C)C)c2ccccc2)cc1OC	CHRM4 PAM 25.2
CCC(C)N1CNc2c(c(=O)[nH]c(=S)n2-c2cccc(C)c2)C1 (stereo unspecified)	CHRM5 PAM 23, CHRM5 antagonist 35
CCn1c(=O)c(=O)[nH]c2cc(C(=O)Nc3ccc(S(=O)(=O)N4CCCC4)cc3)ccc21	CHRM4 PAM 31
CC1C(=O)N(Cc2cn(Cc3ccco3)nn2)CCS(=O)(=O)N1Cc1ccc(-c2ccc(F)cc2)cc1 (stereo unspecified)	none
C/C(=N\NC(=O)Nc1ccccc1)c1ccc2ccccc2c1	CHRM5 antagonist 33.8
CCC(c1ccccc1)c1noc(CCN(CC)CC)n1 (stereo unspecified)	M4 antag 59, CHRM5 antagonist 59
CCOC(=O)N1CCN(C(=O)CSCC(=O)Nc2nc(-c3ccc(-c4ccccc4)cc3)cs2)CC1	CHRM5 antagonist 44
COc1cccc(CN(C)C(=O)C23CC4CC(CC(C4)C2)C3)c1	none
Cc1nn(CC(=O)Nc2ccc(C(=O)N3CCCCC3)cc2)c(=O)c2ccccc12	none
COc1ccccc1Cn1c(=O)[nH]c2cccnc21	CHRM5 PAM 41
CC(=O)c1cccc(NC(=O)Nc2ccc3c(c2)N(C)C(=O)CS3)c1	CHRM5 antagonist 30
CC(CN1CCOCC1)OC(=O)C(C)(c1ccccc1)c1ccccc1 (stereo unspecified)	none
COC(=O)[C@@]1(Cc2ccc(F)cc2)[C@H]2c3cc(C(=O)N4CCCC4)n(Cc4ccc(Cl)c(C(F)(F)F)c4)c3C[C@H]2CN1C(=O)c1ccccc1	none
O=C(NC(=S)N1CCCCC1c1cccnc1)c1ccc(Br)cc1 (stereo unspecified)	CHRM4 PAM 15
COc1ccc(S(=O)(=O)N2CCCCC2c2cc(C(=O)Nc3ccc4c(c3)OCO4)no2)cc1 (stereo unspecified)	none
O=C(C(=O)N1CCN(c2ccc(F)cc2)CC1)c1cn(CC(=O)N2CCOCC2)c2ccccc12	none
CC(C)(C)CN1CCC(Oc2cccc(C(=O)NCCCOc3cccnc3)c2)CC1	M4 antag 68, CHRM5 antagonist 38
O=S(=O)(NCCCN1CCOCC1)c1ccc2c(c1)OCCO2	CHRM5 PAM 22
N=c1c2ccccc2nc2n1CCCCCCCCCCC2	CHRM4 agonist 34
Cc1ccc(S(=O)(=O)N2CCC(C(=O)N3Cc4ccccc4C3)CC2)cc1	CHRM5 PAM 19, CHRM4 PAM 22
COc1cc(OC)c(OC)cc1/C=C1\CC(C)C/C(=C\c2cc(OC)c(OC)cc2OC)C1=O (stereo unspecified)	none
Cc1ccc(C(=O)OCC(=O)NCCc2ccc(F)cc2)cc1S(=O)(=O)N1CCOCC1	none
CC(=O)N1CCN(C(=O)CCc2cc(C(C)(C)C)c(O)c(C(C)(C)C)c2)CC1	none
CCOC(=O)c1ccc(NC(=S)N2CCC(O)CC2)cc1	none
Cc1[nH]c2ccccc2c1C(=O)CSc1nc2ccccc2c(=O)n1CCCN1CCOCC1	M4 antag 26.7
CC1=C(C)CS(=O)N(S(=O)(=O)c2ccc(Cl)cc2)C1 (stereo unspecified)	M4 antag 48, CHRM5 agonist 25
O=C(C(=O)N1CCN(c2ccccc2)CC1)c1cccc(Br)c1	M4 antag 30
CN(C)CCn1c2c(c(SCC(=O)Nc3ccccc3)nc1=O)CCCC2	none
Cc1c(Br)c([N+](=O)[O-])nn1C(C)C(=O)N1CCc2ccccc2C1 (stereo unspecified)	M4 antag 55
N#Cc1ccccc1OCC(=O)OCC(=O)N1CCCC1	none
N#Cc1ccccc1OCC(=O)OCCCOC(=O)COc1ccccc1C#N	CHRM5 antagonist 27
CN(Cc1ccccc1)C1=CC(=[N+]2CCCCC2)CC(C)(C)C1	M4 antag 54.0
Cc1nn(-c2ccc(C(=O)O)cc2)c(N)c1-c1ccccc1	none
CCOC(=O)CS(=O)(=O)CC(=O)Nc1ccc([N+](=O)[O-])cc1OC	CHRM5 PAM 19.7
Cc1c(C(=O)Nc2cc(F)cc(F)c2)cnn1-c1ccccc1	none
CCOc1ccccc1C(=O)N(C)Cc1cc2cc(OC)ccc2[nH]c1=O	none
Cc1sc2ncnc(N3CCC(C(=O)Nc4cc(Cl)ccc4Cl)CC3)c2c1C	M4 antag 34.3, CHRM4 PAM 56.4, CHRM4 agonist 36.5
CCOC(=O)C=C1CCN(c2ncc(C(F)(F)F)cc2Cl)CC1	none
Cc1cc2c(cc1S(=O)(=O)N(C)c1ccccc1)n(C)c(=O)n2C	M4 antag 99
CCNS(=O)(=O)c1ccc(OCCNS(C)(=O)=O)cc1	none
CC(C)Cc1ccc(C(C)C(=O)Nc2cccnc2)cc1 (stereo unspecified)	CHRM5 agonist 32
O=C(O)CC1(CC(=O)Nc2ccc(F)cc2F)CCCCC1	CHRM5 PAM 19.3
Cc1cccc(N(C)C(=O)C2CCCN2S(=O)(=O)c2cccc3nsnc23)c1 (stereo unspecified)	M4 antag 28.6
COc1ccccc1-c1cc(C(F)(F)F)nc(S(=O)(=O)CCCC(=O)O)n1	none
CCCC(=O)Nc1ccc(C(=O)COC(=O)C2CC2)cc1	none
O=C(Nc1ccc2c(c1)OCO2)C1Cc2c(-c3ccc(Cl)cc3)ccnc2O1 (stereo unspecified)	none
CCOC(=O)c1ccc(-c2ccc3c(c2)CCC3)nc1C	none

Source: PubChem BioAssay (The Scripps Research Institute Molecular Screening Center)
